Data on 13 compounds can be found in ChEMBL document CHEMBL1147969, “Synthesis of some novel heterocyclic compounds derived from diflunisal hydrazide as potential anti-infective and anti-inflammatory agents” (2007).

≈ marks a conversion by molar mass, not a printed value. Calls of active or inactive are those of the source.

Test [1] concerns Mus musculus. The experiment in a line: Antiinflammatory activity against BALB/c mouse assessed as inhibition of carrageenan-induced paw edema at 50 mg/kg, po after 4 hrs. It is filed as functional. The essentials: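 Mice were fasted on the last day (water only) and dosed by gavage at 50 mg/kg, suspended in 0.5% methyl cellulose; controls got vehicle, six mice per group. After 60 min, 0.5 mg/mL carrageenan in saline was injected subplantar into the right hind paw, with saline in the left. The right–left thickness difference was read by microcaliper at 4 h. % inhibition = (n−n0)/n×100 versus control.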
For orientation: In the carrageenan paw model, swelling and tenderness develop within hours.

The subject of test [2] is Mus musculus. The experiment in a line: Antinociceptive activity against mouse assessed as paw withdrawal latency at 50 mg/kg, po after 60 mins by hot plate test. Format: functional. The essentials: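 Hot plate was set at 55 °C. Latency to jumping or hind-paw licking was recorded before and 60 min after oral dosing at 50 mg/kg, or vehicle, with a 30 s cutoff. Groups had at least eight mice each. Testing was done between 2:00 and 4:00 pm.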
On the technique in general: Thermal pain tests record how soon the animal reacts.

The next test has as its system Coxsackievirus B4. As to the kind of experiment: Antiviral activity against Coxsackie virus B4-induced cytopathogenicity at 16 ug/mL. It is filed as functional, organism-based. For orientation: Cytopathic effects are the visible damage that an infection or toxin causes in cultured cells.
In test [3] the test system is Sindbis virus. The experiment in a line: Antiviral activity against Sindbis virus-induced cytopathogenicity at 9.6 ug/mL. It is filed as functional, organism-based.
Test [4] concerns Human alphaherpesvirus 1. The experiment in a line: Antiviral activity against TK positive HSV1 KOS-induced cytopathogenicity at 16 ug/mL. Format: functional, organism-based.
Test [5] has as its system Sindbis virus. As to the kind of experiment: Antiviral activity against Sindbis virus-induced cytopathogenicity at 16 ug/mL. It is filed as functional, organism-based.
In another test the test system is Punta Toro virus. As to the kind of experiment: Antiviral activity against Punta Toro virus-induced cytopathogenicity at 16 ug/mL. Format: functional, organism-based.
Test [6] deals with Human alphaherpesvirus 1. As to the kind of experiment: Antiviral activity against acyclovir resistant TK positive HSV1 KOS-induced cytopathogenicity at 16 ug/mL. Format: functional, organism-based.
For test [7], the system named is Proteus vulgaris. As to the kind of experiment: Antimicrobial activity against Proteus vulgaris KUKEM1329 by disk diffusion method at 10 ug/disc. To be noted: read-out: IZ. It is filed as functional.
The subject of test [8] is Proteus vulgaris. The experiment in a line: Antimicrobial activity against Proteus vulgaris A161 by disk diffusion method at 10 ug/disc. Format: functional. To be noted: read-out: IZ.
The subject of test [9] is Streptococcus pyogenes. As to the kind of experiment: Antimicrobial activity against Streptococcus pyogenes ATCC 176 by disk diffusion method at 10 ug/disc. To be noted: read-out: IZ. Format: functional.
Test [10] concerns Streptococcus pyogenes. The experiment in a line: Antimicrobial activity against Streptococcus pyogenes KUKEM676 by disk diffusion method at 10 ug/disc. To be noted: read-out: IZ. It is filed as functional.
The next test has as its system Escherichia coli. As to the kind of experiment: Antimicrobial activity against Escherichia coli A1 by microwell dilution method. Format: functional. An outline of the steps: (§1)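 For broth microdilution, inocula came from 12 h broth cultures adjusted to 0.5 McFarland. Test agents in 10% DMSO were serially diluted twofold (7.8–500) in nutrient broth. Wells were shaken 20 s at 300 rpm and incubated 24 h. Clear wells were plated on nutrient agar to check growth. MIC was the lowest concentration inhibiting growth. Each compound was screened twice per organism.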

Test [11] has as its system Proteus vulgaris. As to the kind of experiment: Antimicrobial activity against Proteus vulgaris A161 […]. It is filed as functional. The essentials:
as §1

Test [12] deals with Proteus vulgaris. The experiment in a line: Antimicrobial activity against Proteus vulgaris KUKEM1329 by disk diffusion method at 300 ug/disc. Format: functional. The essentials: as §1
For test [13], the system named is Streptococcus pyogenes. The experiment in a line: Antimicrobial activity against Streptococcus pyogenes ATCC 176 by microwell dilution method. It is filed as functional. The essentials: as §1
Another test relates to Enterococcus faecalis. As to the kind of experiment: Antimicrobial activity against Enterococcus faecalis ATCC […] by microwell dilution method. Format: functional. The essentials: as §1
Test [14] relates to Streptococcus pyogenes. The experiment in a line: Antimicrobial activity against Streptococcus pyogenes KUKEM676 by microwell dilution method. Format: functional. The essentials: as §1
Test [15] concerns Streptococcus pyogenes. As to the kind of experiment: Antimicrobial activity against Streptococcus pyogenes KUKEM676 by disk diffusion method at 300 ug/disc. It is filed as functional. The essentials:
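Mueller-Hinton agar was spread with 10^8 CFU/mL bacteria. 6 mm discs held 300 per disc of test agent, with DMSO discs as negative controls. Plates were incubated 24 h, at 37 °C for clinical strains or 27 °C for plant-associated strains. Zone of inhibition diameter in mm was measured. Each assay was repeated twice.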

A further test concerns Human alphaherpesvirus 2. As to the kind of experiment: Antiviral activity against HSV2-induced cytopathogenicity at 16 ug/mL. It is filed as functional, organism-based.

Broadly, the inhibition in vivo is the share of the control response that was lost under treatment. For `Oc1ccc(-c2ccc(F)cc2F)cc1-c1nnc(NC2CCCCC2)s1`, the inhibition in vivo at 50 mg/kg in the test on Mus musculus [1] was found to be 41.4%. In addition, in the test on Mus musculus [2], the Paw withdrawal latency is 12.5 s.
As for `CNc1nnc(-c2cc(-c3ccc(F)cc3F)ccc2O)s1`, in the test on Mus musculus [1], the inhibition in vivo at 50 mg/kg turned out to be 45.4%. Moreover, in the test with Mus musculus [2], the Paw withdrawal latency is reported as 13.5 s. Moreover, the outcome with Coxsackievirus B4, in the test on Sindbis virus [3], in the test with Human alphaherpesvirus 1 [4], with Sindbis virus [5], with Punta Toro virus and with Human alphaherpesvirus 1 [6] was Active.
Take `Cc1ccc(Nc2nnc(-c3cc(-c4ccc(F)cc4F)ccc3O)s2)cc1`: the inhibition in vivo at 50 mg/kg in the test with Mus musculus [1] is 43.5%. For the same compound, in the test on Mus musculus [2], the Paw withdrawal latency was 14.5 s.
With `Oc1ccc(-c2ccc(F)cc2F)cc1-c1n[nH]c(=S)n1-c1ccccc1`, in the test with Mus musculus [1], the inhibition in vivo at 50 mg/kg was determined as 36.3%. Also, the Paw withdrawal latency with Mus musculus [2] was 16 s. Also, the outcome in the test with Human alphaherpesvirus 1 [4] was Active.
As to `CC1COc2c(N3CCN(C)CC3)c(F)cc3c(=O)c(C(=O)O)cn1c23` (stereo not given) [OFLOXACIN], the zone of inhibition at 10 µg/disc in the test with Proteus vulgaris [7] is 13 mm; in the test on Proteus vulgaris [8] it was 12 mm; in the test on Streptococcus pyogenes [9] it was 10 mm; in the test with Streptococcus pyogenes [10], 13 mm.
In the case of `Oc1ccc(-c2ccc(F)cc2F)cc1-c1nnc(Nc2ccccc2)s1`, the inhibition in vivo at 50 mg/kg in the test on Mus musculus [1] is 43%. Also, the Paw withdrawal latency with Mus musculus [2] is on record as 16.5 s. Moreover, the “inhibition zone (IZ)” value came to 16 mm with Escherichia coli, 14 mm in the test with Proteus vulgaris [11], 16 mm in the test on Proteus vulgaris [12] and 18 mm in the test with Streptococcus pyogenes [13].
Turning to `CNc1nnc(-c2cc(-c3ccc(F)cc3F)ccc2O)o1`, the inhibition in vivo at 50 mg/kg in the test on Mus musculus [1] worked out at 41.4%. The Paw withdrawal latency in the test with Mus musculus [2] is listed as 10.9 s.
The like results for `Cc1ccc(Nc2nnc(-c3cc(-c4ccc(F)cc4F)ccc3O)o2)cc1` were, in that order, 33.8% and 11.1 s.
The term MIC denotes the lowest concentration that inhibits growth of the organism. High values mean a less susceptible organism, low ones a more susceptible organism. On to `COc1ccc(-n2c(-c3cc(-c4ccc(F)cc4F)ccc3O)n[nH]c2=S)cc1`, for which the inhibition in vivo at 50 mg/kg in the test with Mus musculus [1] worked out at 53.5%. Further, in the test on Mus musculus [2], the Paw withdrawal latency is on record as 15 s. The “inhibition zone (IZ)” value in the test on Enterococcus faecalis was found to be 12 mm; in the test on Proteus vulgaris [12], 10 mm; in the test on Streptococcus pyogenes [13] it was 10 mm; in the test on Streptococcus pyogenes [14], 9 mm. In the test on Streptococcus pyogenes [15], this compound returned an MIC of 125 µg/mL (≈ 304 µM).
As to `Oc1ccc(-c2ccc(F)cc2F)cc1-c1nnc(Nc2ccccc2)o1`, the inhibition in vivo at 50 mg/kg in the test on Mus musculus [1] was 39.5%. The Paw withdrawal latency in the test on Mus musculus [2] stood at 12 s.
On to `O=C(O)c1cc(-c2ccc(F)cc2F)ccc1O` [DIFLUNISAL], for which, in the test on Mus musculus [1], the inhibition in vivo at 50 mg/kg was 24.2%. In the test with Mus musculus [2], the Paw withdrawal latency came out at 19.1 s.
On to `C=CCNc1nnc(-c2cc(-c3ccc(F)cc3F)ccc2O)o1`, for which the inhibition in vivo at 50 mg/kg with Mus musculus [1] came out at 36.6%. Also, in the test on Mus musculus [2], the Paw withdrawal latency is reported as 9.8 s. Further, the result with Human alphaherpesvirus 2 was Active.
For the compound `CCNc1nnc(-c2cc(-c3ccc(F)cc3F)ccc2O)o1`, in the test with Mus musculus [1], the inhibition in vivo at 50 mg/kg was found to be 36.8%. The Paw withdrawal latency with Mus musculus [2] amounted to 11 s.
